M4 PAM: potentiates acetylcholine response at human M4 receptor; CHO-K1 hM4/Gqi5, Fluo-8 calcium fluorescence, ACh EC20; 0% = ACh EC20, 100% = maximal ACh; 360,000 tested, 0.4% active; activation, % at 3 µM; P08173;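 active = activation above its plate's cutoff, the mean activation of sample wells plus 3 SD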
Target sequence (P08173 whole entry, looked up): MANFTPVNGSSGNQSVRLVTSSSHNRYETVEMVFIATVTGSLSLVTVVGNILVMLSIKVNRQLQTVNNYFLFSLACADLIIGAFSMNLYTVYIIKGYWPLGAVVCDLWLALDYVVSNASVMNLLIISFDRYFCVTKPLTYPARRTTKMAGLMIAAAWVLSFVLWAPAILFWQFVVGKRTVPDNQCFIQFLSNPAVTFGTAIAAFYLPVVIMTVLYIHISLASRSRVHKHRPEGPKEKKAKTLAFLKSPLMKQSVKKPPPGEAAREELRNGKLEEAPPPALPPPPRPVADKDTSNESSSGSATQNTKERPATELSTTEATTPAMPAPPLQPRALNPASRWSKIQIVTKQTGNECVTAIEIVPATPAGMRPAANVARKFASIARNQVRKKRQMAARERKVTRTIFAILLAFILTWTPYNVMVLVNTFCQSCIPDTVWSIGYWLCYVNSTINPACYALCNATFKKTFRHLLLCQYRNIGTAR
CHRM5 agonist: CHRM5 agonism in calcium assay; P08912; CHO-K1 hM5 cells, Fluo-8 calcium fluorescence; 0% DMSO wells, 100% maximal acetylcholine response; 360,000 tested, 0.19% active; activation, % at 3 µM;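 active = activation above the run's mean over test compounds plus 3 SD, cut at about 23% in these data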;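 note: signal is peak over basal fluorescence ratio across the kinetic read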
M4 ag: agonists of human muscarinic M4 receptor (CHRM4); CHO-K1 hM4/Gqi5, Fluo-8 calcium fluorescence; vehicle 0%, full acetylcholine response 100%; activation, % at 3 µM; 360,000 tested, 0.14% active; AID 624127;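 active = activation above the run mean over all test wells plus 3 SD, cut at about 32% in these data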;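 note: peak over basal fluorescence ratio per well then scaled between controls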
CHRM5 PAM: positive allosteric modulators of human muscarinic M5 receptor. P08912. CHO-K1 hM5, Fluo-8 calcium, ACh EC20 PAM; 0% = ACh EC20, 100% = ACh EC100. activation, % at 3 µM. 360,000 tested, 0.3% active. AID 624038;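 active = activation above the run cutoff, the mean activation of all test compounds plus 3 SD, cut at about 18% in these data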
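Assay system: CHO-K1 hM5 cells / Incubation: Fluo-8 loading 80 min at 37 °C plus 30 min room temperature / Technique: Fluo-8 calcium dye fluorescence, kinetic read / Repeats: single replicate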
M4 antag: blocks acetylcholine activation of human M4 receptor; AID 624125; CHO-hM4 cells, ACh EC80, Fluo-8 calcium fluorescence; inhibition, % at 3 µM; P08173; 360,000 tested, 0.73% active;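 active = inhibition above its plate's cutoff, the mean inhibition of sample wells plus 3 SD, cut at about 27% in these data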
CHRM5 antagonist: antagonists of human muscarinic M5 receptor (CHRM5) | CHO-hM5 cells, Fluo-8 calcium fluorescence, ACh EC80 | inhibition, % at 3 µM | 360,000 tested, 0.59% active;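 active = inhibition above a per-plate cutoff, the mean of that plate's test compounds plus 3 SD, cut at about 27% in these data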
Of the large screens only hits and unclear results are named; the others gave an inactive call. The list is not random: actives were taken first. Their share in the collection is about 1.8%.

CCOCCc1nnc(NC(=O)Cc2c(F)cccc2Cl)s1	M4 PAM 19
CCN(CC)CCOC(=O)C(c1ccccc1)C1CCCCC1 (stereo unspecified)	M4 antag 100.1, CHRM5 antagonist 99.0
COc1ccccc1NC(=O)CSCc1nc2ccccc2[nH]1	M4 PAM 20.9
COc1ccc(NC2=NCC(Cc3ccc(Br)cc3)S2)cc1 (stereo unspecified)	M4 antag 29
COCCNC(=O)C(c1ccc(F)cc1)N(C(=O)CCC(=O)Nc1ccccn1)c1ccc(C)cc1 (stereo unspecified)	M4 PAM 30, CHRM5 antagonist 29
COc1ccccc1Nc1nc(N)nc(CN2CCN(Cc3ccccc3)CC2)n1	none
CC(NC(=O)Cn1c(=O)[nH]c2ccsc2c1=O)C12CC3CC(CC(C3)C1)C2 (stereo unspecified)	M4 PAM 19
Cc1cc(C(=O)NCCc2ccc(S(N)(=O)=O)cc2)no1	CHRM5 PAM 18
CCOCCc1nnc(NC(=O)Cc2ccccc2)s1	none
COc1cccc(CNC(=O)Cn2ccc3cc(S(=O)(=O)N4CCC(C)CC4)ccc32)c1	none
CCCCN(C(=O)C1CCCO1)c1c(N)n(CC(C)C)c(=O)[nH]c1=O (stereo unspecified)	none
CCOC(=O)C(=O)Nc1ccc(OCc2ccccc2)cc1	none
C/C(=N\NC(=O)CO/N=C(\C)c1cccs1)c1ccc(N)cc1	M4 antag 29
CN(C)CCCNC(=O)N1c2ccccc2C=Cc2ccccc21	M4 antag 68, CHRM5 antagonist 72
CCN1C(=O)[C@H]2[C@@H](c3ccc(C)cc3)N3C(=O)N(c4ccc(C)cc4)C(=O)[C@@]3(Cc3ccccc3)[C@H]2C1=O	none
COc1ccc(-n2c(/C=C(\C)O)nc(=O)c3c(C)cc(C)nc32)cc1	M4 PAM 34
COc1ccc(-c2cc(C3CCN(c4ccc(C(C)=O)cc4[N+](=O)[O-])CC3)[nH]n2)cc1	none
COc1ccc(NC(=O)C2Cc3c(-c4ccco4)ccnc3O2)cc1OC (stereo unspecified)	none
Cc1ccc(-n2c(-c3ccccc3)c[n+]3c2CCc2ccccc2-3)c(C)c1	CHRM5 antagonist 35
Cc1sc2ncnc(NC3CCN(Cc4ccccc4)CC3)c2c1C	CHRM5 antagonist 29.3
Cn1cnc([N+](=O)[O-])c1S(=O)(=O)Oc1ccc(Cl)cc1	M4 antag 27.8
Cc1c(NC(=O)CN2CCC(C(N)=O)CC2)cccc1[N+](=O)[O-]	CHRM5 PAM 21.2
COc1ccccc1C(=O)COC(=O)c1ccccc1O	CHRM5 antagonist 33
O=C(O)c1cccc2c1-c1ccccc1/C2=N\Nc1ccccc1	none
O=C(OCc1ccccc1F)c1cc(S(=O)(=O)N2CCCCC2)ccc1N1CCOCC1	none
COC(=O)C(/C=N/OCc1ccc([N+](=O)[O-])cc1)NC(=O)c1cccc(Cl)c1 (stereo unspecified)	CHRM5 agonist 34
COc1cc(C(=O)Nc2ccc3c(c2)N(C(=O)CCN(C)C)c2ccccc2CC3)cc(OC)c1OC	M4 antag 30
Cc1cc(C)n2nc(SCCOc3ccccc3)nc2n1	M4 PAM 21
CCCCCN1C(=O)Cn2c(nc3ccccc3c2=O)C1C (stereo unspecified)	CHRM5 PAM 18.2
COc1ccc(NC2c3ccccc3C(=O)N2c2ccccn2)cc1Cl (stereo unspecified)	M4 antag 79
CCN(CC)c1ccc(C2C(C(=O)OCCOC)=C(C)NC3=C2C(=O)CCC3)cc1 (stereo unspecified)	M4 antag 35
COc1ccc(OC)c(NC(=O)CCCSc2ccccc2)c1	none
O=C(C1CCCO1)N1CCN(C(c2ccccc2)c2ccccc2)CC1 (stereo unspecified)	none
CCOC(=O)c1sc(N2C(=O)C(O)=C(C(=O)c3ccco3)C2c2cccc([N+](=O)[O-])c2)nc1C (stereo unspecified)	none
NC(=O)CSc1nnc(COc2ccccc2)n1Cc1ccco1	none

High-throughput results as filed in PubChem.
